Hits are enriched below; roughly 1.8% of the tested compounds scored in any of these assays.
CHRM4 antagonist – blocks acetylcholine activation of human M4 receptor; CHO-hM4 cells, ACh EC80, Fluo-8 calcium fluorescence; inhibition, % at 3 µM; 360,000 compounds, 0.73% hits; AID 624125;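 active = inhibition above its plate's cutoff, the mean inhibition of sample wells plus 3 SD, cut at about 27% in these data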;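 note: 0% = acetylcholine EC80 with DMSO and 100% = DMSO without agonist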
CHRM4 agonist – CHRM4 agonism in calcium assay; P08173; CHO-K1 hM4/Gqi5, Fluo-8 calcium fluorescence; vehicle 0%, full acetylcholine response 100%; activation, % at 3 µM; 360,000 compounds, 0.14% hits;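 active = activation above the run mean over all test wells plus 3 SD, cut at about 32% in these data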;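 note: peak over basal fluorescence ratio per well then scaled between controls; 0% = DMSO wells and 100% = acetylcholine at EC100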
M4 PAM – positive allosteric modulators of human muscarinic M4 receptor; P08173; activation, % at 3 µM; 360,000 compounds, 0.4% hits; CHO-K1 hM4/Gqi5, Fluo-8 calcium fluorescence, ACh EC20; 0% = ACh EC20, 100% = maximal ACh;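 active = activation above its plate's cutoff, the mean activation of sample wells plus 3 SD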
CHRM5 PAM – CHRM5 positive allosteric modulation. P08912. CHO-K1 hM5, Fluo-8 calcium, ACh EC20 PAM; 0% = ACh EC20, 100% = ACh EC100. activation, % at 3 µM. 360,000 compounds, 0.3% hits. AID 624038;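 active = activation above the run cutoff, the mean activation of all test compounds plus 3 SD, cut at about 18% in these data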
Target sequence (P08912 whole entry, looked up): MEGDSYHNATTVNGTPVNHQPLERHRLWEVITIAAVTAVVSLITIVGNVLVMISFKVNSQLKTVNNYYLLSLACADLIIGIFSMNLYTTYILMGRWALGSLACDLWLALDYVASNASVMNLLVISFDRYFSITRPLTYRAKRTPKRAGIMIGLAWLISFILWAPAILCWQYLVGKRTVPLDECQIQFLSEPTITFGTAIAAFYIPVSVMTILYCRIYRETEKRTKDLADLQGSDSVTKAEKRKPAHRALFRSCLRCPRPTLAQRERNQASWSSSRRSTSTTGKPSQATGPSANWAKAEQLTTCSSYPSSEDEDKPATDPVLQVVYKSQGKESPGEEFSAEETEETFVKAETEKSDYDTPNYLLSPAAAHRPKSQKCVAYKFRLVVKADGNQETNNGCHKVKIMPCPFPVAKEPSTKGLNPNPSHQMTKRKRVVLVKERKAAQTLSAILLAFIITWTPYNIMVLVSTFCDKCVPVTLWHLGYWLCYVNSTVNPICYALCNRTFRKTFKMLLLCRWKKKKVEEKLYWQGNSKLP
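Assay system – human M5 receptor in CHO-K1 cells · Read-out – % activation, ACh-normalized · Technique – Fluo-8 calcium fluorescence · Dosing – single-point, 3 µM nominal · Incubation – Fluo-8 loading 80 min at 37 °C plus 30 min room temperature · Repeats – singlicate, one well per test compound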
CHRM5 antagonist – antagonists of human muscarinic M5 receptor (CHRM5) | P08912 | CHO-hM5 cells, Fluo-8 calcium fluorescence, ACh EC80 | inhibition, % at 3 µM | 360,000 compounds, 0.59% hits;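 active = inhibition above a per-plate cutoff, the mean of that plate's test compounds plus 3 SD, cut at about 27% in these data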;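 note: 0% = acetylcholine EC80 with DMSO and 100% = DMSO without agonist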
M5 ag – CHRM5 agonism in calcium assay; CHO-K1 hM5 cells, Fluo-8 calcium fluorescence; 0% DMSO wells, 100% maximal acetylcholine response; 360,000 compounds, 0.19% hits; AID 624037; activation, % at 3 µM;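 active = activation above the run's mean over test compounds plus 3 SD, cut at about 23% in these data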;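 note: signal is peak over basal fluorescence ratio across the kinetic read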
An asterisk follows results filed as active.

SMILES	CHRM4 antagonist	CHRM4 agonist	M4 PAM	CHRM5 PAM	CHRM5 antagonist	M5 ag
Cc1cc(C)n(S(=O)(=O)c2ccc(F)cc2)n1	6	0	1	7	10	-2
CC(C)Cc1nnc(NS(=O)(=O)c2ccc(Cl)cc2)s1	-19	1	16*	-2	-1	-1
CCc1ccc(NC(=O)CS(=O)CC(=O)Nc2ccc(F)cc2F)cc1 (stereo not given)	-5	0	31*	-3	7	-7
Cc1csc2c(N3CCN(C(=S)Nc4ccc(C(F)(F)F)cc4)CC3)ncnc12	4	11	-22	-22	30*	4
CCN(C(=O)C1CCN(c2nc(-c3ccc(OC)cc3)no2)CC1)c1ccc(OC)cc1	-4	13	-7	-20	28*	6
O=C(NC1CCSc2ccccc21)c1cccc(OC(F)F)c1 (stereo not given)	-9	2	1	0	-3	-6
CCCCN1C[C@H](C)[C@@H](CC(=O)NC)C1=O	-6	1	8	-3	6	1
CCN1CCN(CC(=O)N2c3ccccc3CC2C)CC1 (stereo not given)	3	0	2	6	-9	-2
O=C(c1ccc(Cl)cc1)c1cccc(O)c1	-7	1	2	-3	9	-2
CCn1c(N)c(C(=O)Nc2ccccc2C(=O)OC)sc1=S	-14	1	37*	8	3	-1
CC(C)N1CCC(N2CCN(Cc3cc(F)ccc3-n3cccn3)CC2CCO)CC1 (stereo not given)	-18	1	18	22*	-7	-9
Cc1ccc(S(=O)(=O)Nc2ccc3cn[nH]c3c2)c(C)c1	0	6	0	-5	4	12
O=C(CN1C(=O)C(=O)c2ccccc21)NCCc1ccccc1	-5	2	-2	5	0	2
CN1CCN(CCC(=O)N2c3ccccc3Sc3ccc(C(F)(F)F)cc32)CC1	12	3	-11	-19	11	-6
CCCSc1ccc(-c2nn(-c3ccccc3)cc2/C=C(/C#N)C(=O)N2CCOCC2)cc1	-8	0	11	44*	24	0
O=c1c2cc(F)ccc2sn1-c1ccccc1	14	30	-5	2	12	24*
CCOc1ccc(CCNC(=O)COC(=O)c2cccc(S(=O)(=O)N3CCOCC3)c2)cc1OCC	-9	2	5	5	-3	-3
CC(=O)N1c2ccc(S(=O)(=O)N3CCCC3)cc2CC1C(=O)Nc1cc(C)cc(C)c1 (stereo not given)	-15	13	-2	-7	-2	0
CSc1cc(C)nc(N(C)C(C)=O)n1	-12	0	19*	-5	7	1
CCN(C(=O)c1ccc(C(C)(C)C)cc1)c1nnc(Cn2nnc3ccccc32)s1	29*	8	-10	-24	33*	1
COc1ccc(/C=C(/NC(=O)c2ccc(OC)c(OC)c2)C(=O)NCCCn2ccnc2)cc1	-6	0	3	2	9	-1
C=CCN1C(=O)/C(=C2/Sc3ccccc3N2CC)SC1=S	-8	-1	-6	5	3	0
CCOC(=O)N1CCC(N2CCCC(C(=O)c3cc(C)c(OC)c(C)c3)C2)CC1 (stereo not given)	21	2	-16	-20	36*	-11
CC(=O)c1cccc(NC(=O)/C(=C\c2cccnc2)NC(=O)c2ccccc2)c1	29*	0	-12	-3	13	0
Cc1ccccc1C(OCCN(C(C)C)C(C)C)c1ccccc1 (stereo not given)	99*	2	-15	-19	99*	-8
SMILES	CHRM4 antagonist	CHRM4 agonist	M4 PAM	CHRM5 PAM	CHRM5 antagonist	M5 ag
CC(C)=C(C#N)c1nc2ccccc2s1	20	21	-7	-6	27*	18
C[C@@H]1CN([C@@H](C)CO)S(=O)(=O)c2ccc(Br)cc2O[C@H]1CN(C)Cc1ccccn1	0	9	-7	-2	7	1
COc1ccc(OC)c(NC(=O)[C@@]2(CC(=O)O)CC(/C=C/c3ccccc3)=NO2)c1	4	0	-4	0	5	-2
Cc1nnc(SC(C)C(=O)Nc2ccc(Cl)cc2Cl)[nH]c1=O (stereo not given)	-6	1	16	3	-5	5
CCCC(=O)N/N=C1\CS(=O)(=O)N(C)c2ccsc21	51*	3	-18	-3	2	-1
O=C(O)c1cccc(Nc2nc3ccccc3nc2NS(=O)(=O)c2cccs2)c1	-24	1	18*	0	-8	-1
Cc1cc(NC(=O)C2CCN(C(=O)c3ccco3)CC2)ccc1Br	-11	10	-1	0	2	6
CCCCN(C)C1=CC2=CC(=C(C#N)C#N)CCC2CC1 (stereo not given)	81*	439*	-25	-24	84*	670*
Cc1nc(-c2ccc(C(=O)Nc3cc(S(N)(=O)=O)ccc3C)cc2)cs1	30*	1	-11	1	0	-3
CCOC(=O)C1CCCN(C(=O)CSc2nnnn2C)C1 (stereo not given)	0	0	0	2	5	1
CC1(C)NC(=O)N(CC(=O)OCC(=O)c2ccc(F)cc2)C1=O	-8	2	11	8	-3	2
COc1ccc(-n2ncc3c(N4CCC(C)CC4)ncnc32)cc1	-7	0	4	-6	4	2
Brc1ccc(CN2CCN(c3ccccn3)CC2)s1	-8	-2	29*	3	-5	-1
CC1=NOC(=O)/C1=C/c1ccc(-c2ccc(Cl)cc2)o1	34*	9	-2	-7	17	2
COc1cc(CN2C[C@@H](CO)O[C@@H](n3cnc4c(N(C)C)ncnc43)C2)cc(OC)c1OC	-5	1	-3	-3	-1	1
CSc1ccccc1NC(=O)COC(=O)Cc1cccs1	7	1	4	-3	4	-1
CCOc1ccc(S(=O)(=O)Nc2nc3ccccc3nc2-n2ccc(=NC(=O)c3ccccc3C)cc2)cc1	9	14	-20	-18	40*	30*
